Test [1] deals with T1, Muscarinic acetylcholine receptor M3 (Rattus norvegicus, UniProt P08483). In words: Antagonist activity at rat muscarinic M3 receptor expressed in CHO cells by calcium mobilization assay. The test is classed as functional, cell-based.
The target in test [2] is T2, Muscarinic acetylcholine receptor M1 (Homo sapiens) (UniProt P11229).
T2 sequence (whole entry): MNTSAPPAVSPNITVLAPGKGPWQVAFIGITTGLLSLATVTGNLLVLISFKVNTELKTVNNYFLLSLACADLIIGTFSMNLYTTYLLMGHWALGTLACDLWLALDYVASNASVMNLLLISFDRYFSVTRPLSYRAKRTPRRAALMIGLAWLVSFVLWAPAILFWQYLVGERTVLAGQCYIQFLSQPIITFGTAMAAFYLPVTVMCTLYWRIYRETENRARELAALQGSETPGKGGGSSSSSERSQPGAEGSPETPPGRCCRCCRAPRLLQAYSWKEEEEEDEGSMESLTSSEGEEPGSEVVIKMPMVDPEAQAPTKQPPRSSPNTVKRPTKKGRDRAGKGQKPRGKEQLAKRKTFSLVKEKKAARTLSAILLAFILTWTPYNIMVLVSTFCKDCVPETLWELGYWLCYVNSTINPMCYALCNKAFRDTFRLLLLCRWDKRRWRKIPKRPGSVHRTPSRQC
In words: Inhibition of human muscarinic M1 receptor.

Test [3] addresses T3, Muscarinic acetylcholine receptor M5 (Rattus norvegicus, UniProt P08911).
T3 sequence (P08911 whole entry): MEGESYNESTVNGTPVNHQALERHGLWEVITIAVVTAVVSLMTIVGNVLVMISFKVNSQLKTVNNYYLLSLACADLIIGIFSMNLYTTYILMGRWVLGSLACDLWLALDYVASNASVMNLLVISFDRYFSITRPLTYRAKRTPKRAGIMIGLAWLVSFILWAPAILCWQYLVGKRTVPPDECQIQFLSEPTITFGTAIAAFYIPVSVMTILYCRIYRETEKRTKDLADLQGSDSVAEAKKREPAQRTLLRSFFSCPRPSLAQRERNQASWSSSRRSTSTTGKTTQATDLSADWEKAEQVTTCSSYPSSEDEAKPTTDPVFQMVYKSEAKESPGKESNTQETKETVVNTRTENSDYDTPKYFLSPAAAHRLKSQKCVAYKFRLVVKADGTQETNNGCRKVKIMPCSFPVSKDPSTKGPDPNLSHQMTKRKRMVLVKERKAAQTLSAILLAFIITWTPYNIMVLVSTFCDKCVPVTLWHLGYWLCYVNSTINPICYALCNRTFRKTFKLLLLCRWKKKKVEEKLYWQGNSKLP
In words: Antagonist activity at rat muscarinic M5 receptor expressed in CHO cells by calcium mobilization assay. Type of test: functional, cell-based.

For test [4], the target named is T4, Muscarinic acetylcholine receptor M4 (Rattus norvegicus, UniProt P08485).
T4 sequence (P08485 whole entry): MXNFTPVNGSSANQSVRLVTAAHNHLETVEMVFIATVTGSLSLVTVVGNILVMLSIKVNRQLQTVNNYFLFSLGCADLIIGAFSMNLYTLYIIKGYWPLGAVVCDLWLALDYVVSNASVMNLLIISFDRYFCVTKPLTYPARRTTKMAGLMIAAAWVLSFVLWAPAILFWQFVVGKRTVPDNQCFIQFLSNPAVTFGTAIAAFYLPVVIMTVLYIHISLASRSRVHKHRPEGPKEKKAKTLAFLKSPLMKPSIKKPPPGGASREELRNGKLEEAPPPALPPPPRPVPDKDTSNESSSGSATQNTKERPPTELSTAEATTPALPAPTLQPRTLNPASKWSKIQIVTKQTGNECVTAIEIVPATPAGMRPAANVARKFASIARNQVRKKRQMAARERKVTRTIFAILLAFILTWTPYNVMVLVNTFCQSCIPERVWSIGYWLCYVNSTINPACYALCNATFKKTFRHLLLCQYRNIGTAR
In words: Antagonist activity at rat muscarinic M4 receptor expressed in CHO cells by calcium mobilization assay. Type of test: functional, cell-based.

Test [5] has as its target T5, Muscarinic acetylcholine receptor M1 (Rattus norvegicus, UniProt P08482).
T5 sequence (P08482 whole entry): T2 sequence (whole entry) with A5V, T254S, P309S, R320K, A337G, I413V
In words: Antagonist activity at rat muscarinic M1 receptor expressed in CHO cells by calcium mobilization assay. Type of test: functional, cell-based.

In test [6] the target is T6, Muscarinic acetylcholine receptor M2 (Rattus norvegicus, UniProt P10980).
T6 sequence (P10980 whole entry): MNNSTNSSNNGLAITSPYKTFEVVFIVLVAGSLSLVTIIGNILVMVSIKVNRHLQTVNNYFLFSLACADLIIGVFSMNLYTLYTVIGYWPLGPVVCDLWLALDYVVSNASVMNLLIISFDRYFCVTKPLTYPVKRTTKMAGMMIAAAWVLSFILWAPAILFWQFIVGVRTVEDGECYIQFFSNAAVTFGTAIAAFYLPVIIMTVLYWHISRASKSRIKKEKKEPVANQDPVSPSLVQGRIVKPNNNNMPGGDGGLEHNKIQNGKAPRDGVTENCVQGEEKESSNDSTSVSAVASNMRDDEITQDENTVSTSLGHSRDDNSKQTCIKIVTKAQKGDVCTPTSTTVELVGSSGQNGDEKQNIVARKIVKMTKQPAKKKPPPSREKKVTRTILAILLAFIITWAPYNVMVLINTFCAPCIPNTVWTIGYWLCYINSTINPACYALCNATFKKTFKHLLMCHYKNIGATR
In words: Antagonist activity at rat muscarinic M2 receptor expressed in CHO cells by calcium mobilization assay. Type of test: functional, cell-based.

For test [7], the species on record is Rattus norvegicus. In words: Selectivity for rat muscarinic M1 receptor over rat muscarinic M4 receptor by calcium mobilization assay.
The species entered for test [8] is Rattus norvegicus. In words: Selectivity for rat muscarinic M1 receptor over rat muscarinic M5 receptor by calcium mobilization assay.
The species entered for test [9] is Rattus norvegicus. In words: Selectivity for rat muscarinic M1 receptor over rat muscarinic M3 receptor by calcium mobilization assay.
For test [10], the target named is T5, Muscarinic acetylcholine receptor M1. In words: Displacement of [3H]NMS from rat muscarinic M1 receptor expressed in CHO cells. Type of test: cell-based. In a few lines:
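Competition binding against the orthosteric radioligand [³H]-N-methylscopolamine on rat mAChR subtypes from CHO cell lines, with atropine as positive control. Ki values are averages of three independent experiments.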

Test [11] concerns the target T6, Muscarinic acetylcholine receptor M2. In words: Displacement of [3H]NMS from rat muscarinic M2 receptor expressed in CHO cells. Type of test: cell-based.
In test [12] the target is T4, Muscarinic acetylcholine receptor M4. In words: Displacement of [3H]NMS from rat muscarinic M4 receptor expressed in CHO cells. The test is classed as cell-based.
Test [13] concerns the target T3, Muscarinic acetylcholine receptor M5. In words: Displacement of [3H]NMS from rat muscarinic M5 receptor expressed in CHO cells. The test is classed as cell-based.
In test [14] the target is T1, Muscarinic acetylcholine receptor M3. In words: Displacement of [3H]NMS from rat muscarinic M3 receptor expressed in CHO cells. Type of test: cell-based.

Substitutions are numbered along the chain they refer to. Activity calls are given as the source filed them. The calls are words filed in the database; no cut-off is given here.

T1 sequence (P08483 whole entry): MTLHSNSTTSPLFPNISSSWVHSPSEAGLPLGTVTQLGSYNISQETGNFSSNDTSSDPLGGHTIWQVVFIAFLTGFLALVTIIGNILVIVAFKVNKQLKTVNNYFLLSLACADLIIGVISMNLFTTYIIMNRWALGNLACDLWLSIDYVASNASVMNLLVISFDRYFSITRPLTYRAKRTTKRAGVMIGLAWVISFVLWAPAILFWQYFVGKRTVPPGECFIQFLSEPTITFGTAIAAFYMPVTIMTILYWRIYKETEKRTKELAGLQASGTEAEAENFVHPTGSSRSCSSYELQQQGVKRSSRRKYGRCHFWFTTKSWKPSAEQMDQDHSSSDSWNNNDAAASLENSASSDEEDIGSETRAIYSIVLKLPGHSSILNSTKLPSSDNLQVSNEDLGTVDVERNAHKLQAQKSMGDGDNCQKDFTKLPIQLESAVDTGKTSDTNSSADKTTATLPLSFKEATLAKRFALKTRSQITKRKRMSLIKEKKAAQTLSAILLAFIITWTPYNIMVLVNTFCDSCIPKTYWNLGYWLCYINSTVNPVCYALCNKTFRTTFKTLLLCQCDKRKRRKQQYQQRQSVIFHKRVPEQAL

Turning to `CCCCCC(=O)Nc1ccc(N2CCN(CC)CC2)c(Cl)c1`, the IC50 in test [1] is greater than 150 µM; in test [3] it was greater than 150 µM; in test [4], 7.9 µM; in test [5], 0.49 µM; in test [6] it was greater than 150 µM. Further, in [2], the result was Active.

As to `CCN1CCN(c2ccc(NC(=O)c3ccccc3)cc2Cl)CC1`, the IC50 in test [1] is greater than 150 µM; in test [3], greater than 150 µM; in test [4], 66 µM; in test [5], 5 µM; in [6], greater than 150 µM.

Turning to `CCN1CCN(c2ccc(NC(=O)[C@H]3C[C@@H]3c3ccccc3)cc2Cl)CC1`, the IC50 in [1] came to 24 µM; in test [3], 13 µM; in test [4], 20 µM; in [5], 1.15 µM; in test [6], 29 µM.

Consider `CN1CCN(CC(=O)N2c3ccccc3C(=O)Nc3cccnc32)CC1`, for which the Ratio IC50 in the test listed under Rattus norvegicus [7], in the test filed under Rattus norvegicus [8] and in the test filed under Rattus norvegicus [9] was 20 throughout.

Consider `CCN1CCN(c2ccc(NC(=O)COc3ccccc3)cc2Cl)CC1`, for which the IC50 was greater than 150 µM in test [1]; greater than 150 µM in [3]; greater than 150 µM in test [4]; 3.3 µM in test [5]; greater than 150 µM in [6]. Further, the Ratio IC50 in the test listed under Rattus norvegicus [7], in the test filed under Rattus norvegicus [8] and in the test filed under Rattus norvegicus [9] was greater than 45 in each case.

As for `CCN1CCN(c2ccc(NC(=O)CCC3CCCC3)cc2Cl)CC1`, the IC50 in [1] was 3.1 µM; in test [3], 1.1 µM; in [4], greater than 150 µM; in [5], 0.44 µM; in test [6], 3.5 µM. Further, the Ki in [10] stood at 0.0127 µM; in test [11], 0.338 µM; in test [12], 0.445 µM; in test [13], 0.0857 µM; in test [14], 0.0748 µM. Further, the Ratio IC50 is greater than 340 in the test listed under Rattus norvegicus [7], 2.4 in the test listed under Rattus norvegicus [8] and 7 in the test filed under Rattus norvegicus [9].

For `CCN1CCN(c2ccc(NC(=O)COCc3ccccc3)cc2Cl)CC1`, the IC50 in test [1] is greater than 150 µM; in test [3], greater than 150 µM; in [4] it was greater than 150 µM; in test [5] it was 18.8 µM; in [6], greater than 150 µM.

With `CCN1CCN(c2ccc(NC(=O)C3CCCCC3)cc2Cl)CC1`, the half-inhibitory concentration (IC50) in test [1] was greater than 150 µM; in [3] it was greater than 150 µM; in test [4] it was greater than 150 µM; in test [5], 4.6 µM; in test [6], greater than 150 µM. Besides, the Ratio IC50 in the test filed under Rattus norvegicus [7], in the test filed under Rattus norvegicus [8] and in the test listed under Rattus norvegicus [9] was greater than 32 in each case.

Turning to `CCN1CCN(c2ccc(NC(=O)Cc3ccc(F)cc3)cc2Cl)CC1`, the IC50 was greater than 150 µM in test [1]; greater than 150 µM in [3]; greater than 150 µM in test [4]; 5.6 µM in [5]; greater than 150 µM in test [6]. Further, the Ratio IC50 in the test listed under Rattus norvegicus [7], in the test listed under Rattus norvegicus [8] and in the test listed under Rattus norvegicus [9] was greater than 26 each time.

For `CCCC(=O)Nc1ccc(N2CCN(CC)CC2)c(Cl)c1`, the IC50 in test [1], in test [3], in test [4], in [5] and in [6] was greater than 150 µM throughout.

As to `CCN1CCN(c2ccc(NC(=O)CC(C)(C)C)cc2Cl)CC1`, the IC50 in test [1], in [3], in test [4], in [5] and in test [6] was greater than 150 µM in each case.

For `CCCCOc1cccc(C(=O)Nc2ccc(N3CCN(CC)CC3)c(Cl)c2)c1`, in [2], the result was Active. The IC50 in test [4] came out at 5.1 µM; in test [5] it was 0.58 µM.

For `CCN1CCN(c2ccc(NC(=O)CCc3ccccc3)cc2Cl)CC1`, the IC50 is 70 µM in test [1]; 7.6 µM in test [3]; 18 µM in test [4]; 1.1 µM in test [5]; 52 µM in test [6]. For the same molecule, the Ratio IC50 came to 16 in the test listed under Rattus norvegicus [7], 6.9 in the test listed under Rattus norvegicus [8] and 63 in the test listed under Rattus norvegicus [9].

Source of the values: ChEMBL document CHEMBL1143155, “Synthesis and SAR of selective muscarinic acetylcholine receptor subtype 1 (M1 mAChR) antagonists” (Bioorg Med Chem Lett, 2008).
